Compound activity: PubChem, several laboratories
KLK7 zymogen act: activators of human kallikrein-7 zymogen. P49862. purified proKLK7, EDANS-DABCYL substrate fluorescence; 100% is mature enzyme control, 0% vehicle. activation, % at 7 µM. actives 0.9% (n = 370,000);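 active means activation above the mean of all tested compounds plus 3 SD, computed per campaign excluding outliers beyond control limits, cut at about 13% in these data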
CRFR2-BP ag: CRF-BP/CRF-R2 complex agonism. activation, % at 13.2 µM. actives 0.46% (n = 350,000). HEK293 CRF-R2/CRF-BP, calcium dye fluorescence (FLIPR); percent of saturating CRF peptide response;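 active means activation of at least 50%, plus an integration ratio under a set limit after plate pattern correction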;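 further: plate controls were neutral control wells without compound for no effect and CRF at EC100 for full effect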
Tn6 DDE FP: inhibitors of Tn6 peptide binding to human fibrin DD(E); P02675; Fibrin DD(E) TRITC-Tn6 fluorescence polarization displacement; inhibition, % at 8.3 µM; actives 0.21% (n = 370,000); AID 720509;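 active means inhibition above a per-campaign cutoff: mean of compounds within control limits plus 3 SD, cut at about 15% in these data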;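 further: 0% = median of all compound wells on the plate and 100% = blocking peptide control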
Target sequence (P02675 whole entry, looked up): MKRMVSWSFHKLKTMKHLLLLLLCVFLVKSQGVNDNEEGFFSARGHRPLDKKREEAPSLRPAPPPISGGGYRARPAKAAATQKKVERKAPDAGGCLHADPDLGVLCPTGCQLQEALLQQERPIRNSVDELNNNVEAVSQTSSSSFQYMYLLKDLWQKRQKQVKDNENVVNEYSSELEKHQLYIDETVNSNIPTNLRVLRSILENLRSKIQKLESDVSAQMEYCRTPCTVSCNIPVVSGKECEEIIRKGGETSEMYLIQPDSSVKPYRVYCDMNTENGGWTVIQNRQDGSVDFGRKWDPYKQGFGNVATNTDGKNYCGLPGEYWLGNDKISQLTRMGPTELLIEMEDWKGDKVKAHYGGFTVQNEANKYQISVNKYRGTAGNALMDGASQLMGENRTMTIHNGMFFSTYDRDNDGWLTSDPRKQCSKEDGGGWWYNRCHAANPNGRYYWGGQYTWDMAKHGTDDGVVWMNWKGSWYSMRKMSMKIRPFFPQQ
DDE Tn7 FP inh: disrupts Tn7 cyclic peptide binding to fibrin D-Dimer-E complex. actives 0.13% (n = 370,000). inhibition, % at 8.3 µM. FP displacement of FITC-Tn7 peptide from fibrin DD(E); 0% = median of compound wells per plate;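 active means inhibition above the mean of compounds falling within the control limits plus 3 SD of them, cut at about 14% in these data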;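 further: 0% = plate median of compound wells and 100% = 10 µM Aha-Tn7 peptide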
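assay system = human clot-derived fibrin DD(E) complex | quantity = Fibrin-DD(E) at 2 µM final | timing = 10 min preincubation, 3 h with tracer, room temperature | signal = fluorescence polarization | measure = percent inhibition | benchmarks = high control wells with 10 µM unlabelled Aha-Tn7 peptide (full inhibition) | replicates = singlicate testing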
CRFBP-R2 block: blocks CRF-induced signaling of the CRF-BP/CRF-R2 complex; actives 0.59% (n = 350,000); AID 588475; HEK293 CRF-R2/CRF-BP, CRF-induced calcium fluorescence; inhibition, % at 11.8 µM;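 active means inhibition of the ligand-induced calcium signal above about 50% at the single tested concentration, limit read from the data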
NRP1-CendR mod: modulators of CendR peptide binding to human neuropilin-1; O14786; FAM-RPARPAR peptide binding to NRP-1, fluorescence polarization; inhibition, % at 25 µM; actives 0.85% (n = 360,000); AID 602438;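 active means inhibition or corrected inhibition above about 18%, plus a signal ratio from 0.5 to 1.5, limit read from the data, passing the limit was not always enough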
proKLK7 act conf: proKLK7 activation, confirmation | AID 686949 | purified proKLK7, EDANS-DABCYL substrate fluorescence; scaled: vehicle 0, mature enzyme 100 | actives 68% (n = 3,200) | activation, % at 7 µM | shares compounds with KLK7 zymogen act;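 active means activation, as change over the incubation, above the mean of all tested compounds plus 3 SD, cut at about 13% in these data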
EDANS-DABCYL int: counter-screen for kallikrein-7 activators: EDANS-DABCYL optical interference; EDANS-DABCYL substrate fluorescence interference, no enzyme, 4 h; solvent 0%, active enzyme control 100%; shares compounds with KLK7 zymogen act; activation, % at 7 µM; actives 80% (n = 3,200);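 active means activation above the all-compound mean plus 3 SD, ignoring values outside control-based bounds, cut at about 4.8% in these data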;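 further: value is the 4 h activation minus the activation read at time zero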
K7 EDANS ctr: optically interferes with EDANS-DABCYL fluorescence, kallikrein-7 activator counter-screen; shares compounds with KLK7 zymogen act; EDANS-DABCYL peptide fluorescence interference, no enzyme; EC50, µM; actives 20% (n = 250);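 active means compounds that raise the fluorescence signal in this interference counterscreen, with EC50 at or below 10 µM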;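 further: intact quenched peptide substrate alone read at 355 nm excitation and 520 nm emission; signal is fluorescence gain from T0 to T4 after four hours at room temperature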
Active calls of the source: *; i = inactive; nt = not tested or not shown. Sampled rows, rich in hits. Any-hit rate of the full collection: about 2.9%.

SMILES	KLK7 zymogen act	CRFR2-BP ag	Tn6 DDE FP	DDE Tn7 FP inh	CRFBP-R2 block	NRP1-CendR mod	proKLK7 act conf	EDANS-DABCYL int	others
O=C(OCCN1C(=O)c2ccccc2C1=O)c1cc(S(=O)(=O)N2CCOCC2)ccc1Cl	0	0	6	6	4	-1	nt	nt
COC(=O)[C@]12C[C@H](CC(=O)NCC3CCCCC3)C(=O)N(Cc3cccc4ccccc34)C1=C[C@H](C1CCCC1)O[C@@H]2C	0	nt	1	-2	nt	nt	nt	nt
COCCNS(=O)(=O)c1ccc2c3c(cccc13)C(=O)N2C	28*	4	-3	-4	3	-19	78*	88*
Cc1c(-c2ccccc2)c(=O)oc2cc(O)ccc12	25*	-1	4	-1	6	5	65*	69*
c1ccc(-c2cccc(CNc3nc(-c4ccccn4)nnc3-c3ccccc3)c2)cc1	nt	nt	-22	-19	nt	nt	nt	nt
O=C(Nc1nccs1)c1cc(-c2ccco2)nc2ccccc12	15*	1	4	4	-45	-8	1	-2
C=CCNc1oc(/C=C/c2ccccc2)nc1C#N	46*	0	-4	2	6	-6	66*	68*
Cc1onc(-c2ccccc2)c1C(=O)NNC(=O)c1ccccc1	1	0	3	4	4	-4	nt	nt
COc1cc2c(cc1OC)C(C(N)=O)NCC2 (stereo not drawn)	54*	0	3	9	-5	8	0	1
CCCC1C2CN(C(C)C)CC=C2C(C#N)=C(N)C1(C#N)C#N (stereo not drawn)	24*	38	1	11	-20	28	12	14*
COc1cc2sc3cc(NCC[C@@H]4CCCN4C)ccc3c(=O)c2cc1OC	21*	-2	-4	-7	1	9	-68	-65
O=C(Nc1scc(-c2ccccc2)c1C(=O)O)c1ccccc1F	1	-2	-4	-1	24	-5	nt	nt
COc1ccc(N2CCN(CCC(=O)c3ccc4ccccc4c3)CC2)cc1	22*	-4	5	5	-29	1	15*	15*
COCCN(CC1CCCN(C2Cc3ccccc3C2)C1)C(=O)c1cccc(C)c1 (stereo not drawn)	0	0	6	4	11	-1	nt	nt
C=CCN1C(=O)[C@@H](CC(=O)NCC2CCCCC2)[C@]2(C(=O)OCC)CCCCC/C=C/12	0	nt	-7	0	nt	nt	nt	nt
CSc1ccc(C2NC(=O)c3ccccc3N2)cc1 (stereo not drawn)	17*	-2	2	-4	-11	2	17*	13*	K7 EDANS ctr=>69
COCCNC(=O)/C(C#N)=C/c1cn(CC(=O)NCc2ccco2)c2ccccc12	75*	-2	-13	2	19	-6	8	5.8*
COc1c2c(cc3ccc(=O)oc13)CCO2	20*	1	-3	-2	-2	-9	28*	29*
CC(C)(C)OC(=O)NCc1cc(F)ccc1/C=C/S(=O)(=O)NCc1ccc(F)cc1	0	nt	6	-1	nt	nt	nt	nt
Cc1ccc(-c2nc3ncccn3c2NC(=O)Nc2ccc(F)cc2)cc1	13*	nt	1	2	nt	nt	-13	-7
CCn1c(Cc2cccs2)nnc1SCC(=O)Nc1ccc2c(c1)OCCO2	1	nt	-6	11	nt	nt	nt	nt
Cc1ccc(OC(=O)N(C)C[C@H]2OCc3cn(nn3)CCCC(=O)N([C@@H](C)CO)C[C@@H]2C)cc1	-1	nt	-3	3	nt	nt	nt	nt
Cc1ccc(C(=O)NCC(=O)Nc2ccncc2)cc1	0	0	7	-9	-4	-1	nt	nt
CCc1cc(=O)oc2cc(OC(C)=O)cc(OC(C)=O)c12	79*	-6	6	4	-8	5	486*	534*
C[C@H]1C(c2ccc(F)cc2)=NN(c2ccccc2)[C@@H]1CO	23*	-2	10	7	6	-5	-13	-26
SMILES	KLK7 zymogen act	CRFR2-BP ag	Tn6 DDE FP	DDE Tn7 FP inh	CRFBP-R2 block	NRP1-CendR mod	proKLK7 act conf	EDANS-DABCYL int	others
CC[C@@]1(O)C(=O)OCc2c1cc1n(c2=O)Cc2cc3c(N)cccc3nc2-1	27*	0	-8	-1	11	18	78*	90*
O=C(NCCCN1CCOCC1)c1cc2c(s1)-c1ccccc1OC2	47*	0	-2	-3	-2	4	68*	65*
COc1ccc2c(=O)c3ccccc3oc2c1	0	-1	1	8	-2	4	nt	nt
O=C(COC(=O)c1ccc(Cl)c(Cl)c1)Nc1cccnc1Cl	0	2	1	-1	-46	7	nt	nt
Cc1nn(-c2ccccc2)c2nc(C(F)(F)F)[nH]c(=O)c12	0	-1	3	1	28	9	nt	nt
C[C@H](O)[C@@H]1C(=O)N2CCc3c([nH]c4ccccc34)[C@@H]2C[C@@H]1N(C)S(=O)(=O)c1ccccc1	59*	18	-4	2	8	-20	43*	37*	K7 EDANS ctr=7.5*
COCCCNC(=O)C[C@@H]1C(=O)N(CCc2ccc(Cl)cc2)C2=CCCCC[C@]21C(=O)OC	0	nt	-8	6	nt	nt	nt	nt
COc1ccc(-c2cccc3[nH]c4c(c23)CCN2C(=O)[C@H]3[C@H](C)ON(C)[C@H]3C[C@@H]42)cc1	-36	nt	1	-10	nt	nt	nt	nt
CCOc1ccccc1C(=O)Oc1ccc2ccc(=O)oc2c1	190*	-1	-4	-1	14	-9	305*	248*
CCN(CC)S(=O)(=O)c1ccc2c(c1)N(CC(=O)NCc1ccccn1)C(=O)CO2	0	2	-3	-3	-7	4	nt	nt
CCC(CC)=NNc1cccc([N+](=O)[O-])c1	0	0	1	-2	12	-11	nt	nt
CCCCCCCCN1C(=O)[C@@H](CC(=O)N2CCSCC2)C[C@@]2(C(=O)OC)C1=C[C@H](C(C)C)O[C@@H]2C1CC1	0	nt	-2	2	nt	nt	nt	nt
COc1ccc(C2Nc3ccccc3C(=O)N2NC(C)=O)c(OC)c1 (stereo not drawn)	21*	1	0	-5	-6	-7	20*	16*	K7 EDANS ctr=>70
